Screening results as filed in PubChem.
A selection follows.
Apaf-1 act = activators of human Apaf-1 apoptosome. activity change, negative = activation, % at 20 µM. Apaf-1 apoptosome caspase-3 activation, DEVD-Rh110 fluorescence; hits give low values. AID 489031. 330,000 compounds, 0.31% hits. O14727;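 active = activity change at or below -40% at 20 µM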
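Material: reconstituted apoptosome of Apaf-1, cytochrome c, caspase-9, procaspase-3; times: 30 min preincubation, 50 min reaction, room temperature; measured by: fluorescence, 540 nm emission, 480 nm excitation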
Rh110 act interf = counter-screen for Apaf-1 activators: fluorescence interference; shares compounds with Apaf-1 act; Rh110 fluorescence interference, quenched caspase reaction, Ex480/Em540; fluorescence interference (activity change), % at 20 µM, hits read low; 980 tested, under 10 active; AID 504616;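 active = mean activity change at or below -40% when tested at 20 µM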
Apaf-1 act conf = confirmation of human Apaf-1 activators; shares compounds with Apaf-1 act; reconstituted apoptosome caspase-3 activity, DEVD-Rh110 fluorescence; hits give low values; activity change, negative = activation, % at 20 µM; 980 compounds, 5% hits; AID 504617;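 active = mean activity change at or below -40%, meaning activation of 40% or more, at 20 µM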
Starred values were filed as active, the others as inactive.

For COc1ccc(Cl)cc1C(=O)NNC(=O)COC(=O)c1ccc(Br)o1 the results were Apaf-1 act -41*, Rh110 act interf 11 and Apaf-1 act conf 13.
CC(=O)Oc1ccc(/C=C2/C(=O)N(c3ccccc3)N=C2C)cc1 was read as Apaf-1 act 91.
Screening CC(=O)Nc1ccc(NC2=C/C(=N/S(=O)(=O)c3cccs3)c3ccccc3C2=O)cc1 returned Apaf-1 act 90.
For O=C1C(c2ccccc2)=[N+]([O-])c2ccccc21 the results were Apaf-1 act 85.
`CCN1CCN(c2ccc(NC(=O)c3cc4ccccc4cc3OC)cc2C)CC1` gave Apaf-1 act 51.
O=C1NC(c2ccc(-c3ccccc3[N+](=O)[O-])o2)C(C(=O)c2ccc(F)cc2)C(O)(C(F)(F)F)N1 (centres undefined) was read as Apaf-1 act 51.
For Cc1ccc2nc(/C(C#N)=C\c3ccc(N4CCOCC4)o3)[nH]c2c1 the results were Apaf-1 act 44.
CC1(C)C(C(=O)OCC(Cl)(Cl)Cl)N2C(=O)C(NC(=O)Cc3ccccc3)C2S1=O (centres undefined) was read as Apaf-1 act -85*, Rh110 act interf 0 and Apaf-1 act conf 12.
O=[N+]([O-])c1ccccc1-c1ccc(C(=S)N2CCCC2)o1 was read as Apaf-1 act 47.
Screening O=C(CSc1nnc(-c2ccncc2)n1CCc1ccccc1)N1CCCC1 returned Apaf-1 act -263*, Rh110 act interf 5 and Apaf-1 act conf 15.
`CC(Sc1ccc2ccccc2n1)C(=O)O` (centres undefined) gave Apaf-1 act 6.
`CN1/C(=C\C(=O)COC(=O)c2ccc([N+](=O)[O-])o2)C(C)(C)c2ccccc21` gave Apaf-1 act 56.
Screening CCN(CC)CCOC(=O)c1ccc(NC(=O)CCCN2C(=O)/C(=C\c3cccs3)SC2=S)cc1 returned Apaf-1 act 60.
For COc1ccccc1N1CCN(C(=O)c2ccc3c(Cl)c4c(nc3c2)CCCC4)CC1 the results were Apaf-1 act 41.
CC(Oc1ccc2c(-c3ccccc3)cc(=O)oc2c1)C(=O)NCC1CCC(C(=O)O)CC1 (centres undefined) was read as Apaf-1 act -1.
Screening COc1cccc(-c2[nH]nc3c2C(c2ccsc2)C(C#N)=C(N)O3)c1 (centres undefined) returned Apaf-1 act 60.
COc1cccc(NC(=S)Nc2cccc3ccccc23)c1 was read as Apaf-1 act 94.
Screening O=[N+]([O-])c1ccc(C=Nc2cccc3ccccc23)s1 returned Apaf-1 act 68.
COc1cccc(/C=N/NC(=O)CCn2nnc3ccccc32)c1 was read as Apaf-1 act -70*, Rh110 act interf 1 and Apaf-1 act conf 6.
CCCCCCOC(=O)C(C#N)c1nc2ccccc2nc1N1CCN(CC)CC1 (centres undefined) was read as Apaf-1 act 42.
`CCOC(=O)c1cc2cc3ccccc3cc2[nH]1` gave Apaf-1 act 58.
For CCn1c(SCC(=O)OC(C)C)nnc1-c1ccccc1 the results were Apaf-1 act -76*, Rh110 act interf -1 and Apaf-1 act conf 7.
For CC1(C)CC2CC(C)(CN2C(=O)c2cccs2)C1 (centres undefined) the results were Apaf-1 act -95*, Rh110 act interf 6 and Apaf-1 act conf 13.
CC1=NN(c2ccc(Br)cc2)C(=O)/C1=C/c1cccs1 was read as Apaf-1 act 96.
`COc1ccc(S(=O)(=O)N2CCN(c3ccc4nnc(-c5ccc(F)cc5)n4n3)CC2)cc1` gave Apaf-1 act 51.
For C#CCOCCOCCOCCNc1nc(N2CCN(C(=O)CCCCCCCCCCNC(=O)[C@H](CCCCN)n3cc(CCO)nn3)CC2)nc(N2CCN(C(=O)CCCCCCCCCCNC(=O)[C@@H]([C@H](C)O)n3cc(C)nn3)CC2)n1 the results were Apaf-1 act 59.
CC(C)C[C@@H](C(=O)NC1CCN(Cc2ccccc2)CC1)N1C(=O)N2CCc3c([nH]c4ccccc34)[C@@]2(C)C1=O was read as Apaf-1 act 45.
O=C(COC(=O)c1ccc([N+](=O)[O-])s1)NNC(=O)c1ccccc1 was read as Apaf-1 act 41.
Screening O=[N+]([O-])c1ccc(N/N=C/c2ccc(O)c(O)c2O)c(S(=O)(=O)N2CCOCC2)c1 returned Apaf-1 act 63.
Screening COC(=O)c1cccnc1-n1c(=O)c2cccnc2n(Cc2cccc([N+](=O)[O-])c2)c1=O returned Apaf-1 act -65*, Rh110 act interf -2 and Apaf-1 act conf 12.
`Cc1cccc(NC(=O)CC2Nc3cccc4cccc(c34)NC2=O)c1` (centres undefined) gave Apaf-1 act 71.
`Cc1ccc(Nc2nc(N)c([N+](=O)[O-])c(NCc3ccco3)n2)cc1` gave Apaf-1 act -443*, Rh110 act interf 13 and Apaf-1 act conf 17.
`CN(CCO)c1cc(Sc2nc3ccccc3s2)c2nonc2c1[N+](=O)[O-]` gave Apaf-1 act 52.
`COc1ccc(/C=C/C(=O)NC(=S)Nc2ccc(S(N)(=O)=O)cc2)cc1` gave Apaf-1 act -80*, Rh110 act interf -2 and Apaf-1 act conf 14.
Screening C#CCOCCOCCOCCNc1nc(N2CCN(C(=O)[C@H](CCCCN)n3cc(CN)nn3)CC2)nc(N2CCN(C(=O)[C@H](CCCCN)n3cc([C@@H](N)[C@H](C)CC)nn3)CC2)n1 returned Apaf-1 act 40.
`CCOc1ccc(NC(=S)Nc2cccc3ccccc23)cc1` gave Apaf-1 act 66.
For CCCC[n+]1ccn(C2=C([O-])c3ccccc3C(=O)/C2=N\S(=O)(=O)c2ccc(Cl)cc2)c1 the results were Apaf-1 act 52.
`Nc1c(C(=O)NCc2ccco2)c2nc3ccccc3nc2n1CCc1ccc(F)cc1` gave Apaf-1 act 78.
C[C@]12C=CC(=O)C=C1CC[C@@H]1C2=CC[C@]2(C)[C@@H](C(=O)CN3CCN(c4cc(N5CCCC5)nc(N5CCCC5)n4)CC3)CC[C@@H]12 was read as Apaf-1 act 87.
For COc1cc(OC)c2c(-c3ccccc3)cc(=O)oc2c1C(CCN1CCCCC1)c1ccc(N(C)C)cc1 (centres undefined) the results were Apaf-1 act 54.
`Cc1c2ccccc2nc2c(F)c(NCCO)c(F)c(F)c12` gave Apaf-1 act 54.
C=CCN(CC=C)C(=S)Nc1ccc2nsnc2c1 was read as Apaf-1 act 96.
`COc1ccc2sc3ccccc3c(=O)c2c1` gave Apaf-1 act -77*, Rh110 act interf 1 and Apaf-1 act conf 16.
CC(C)(C)c1ccc(C(O)CCCN2CCC(C(O)(c3ccccc3)c3ccccc3)CC2)cc1 (centres undefined) was read as Apaf-1 act 53.
For CN(C(=S)Nc1ccc(SC(F)F)cc1)c1ccc(O)cc1 the results were Apaf-1 act 70.
c1coc(-c2nc(-c3ccco3)c(-c3ccco3)nc2-c2ccco2)c1 was read as Apaf-1 act 63.
For CCOc1ccc(NC(=O)CC2C(=O)N(c3ccccc3)C(=S)N2Cc2ccccn2)cc1 (centres undefined) the results were Apaf-1 act -44*, Rh110 act interf 8 and Apaf-1 act conf 10.
CCN(CC(=O)Nc1ccccc1OC)C(=O)c1ccccc1Sc1ccccc1C#N was read as Apaf-1 act 58.
`CN1CCN(c2ccccc2NC(=O)c2ccc(-c3ccc(Cl)c(Cl)c3)o2)CC1` gave Apaf-1 act 46.
